Test results: ChEMBL document CHEMBL1949593, “Stilbene-chalcone hybrids: design, synthesis, and evaluation as a new class of antimalarial scaffolds that trigger cell death through stage specific apoptosis” (J Med Chem, 2012)
Activity calls are given as the source filed them. The calls are words filed in the database; no cut-off is given here.

Experiments:
Plasmodium falciparum [1] = test: Growth inhibition of ring stage chloroquine-sensitive Plasmodium falciparum 3D7 at 10 uM treated for 48 hrs following washout incubated for 48 hrs in drug free medium by Giemsa staining; format: functional, organism-based
Procedure, shortened: (§1)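 Highly synchronized 3D7 cultures were exposed by stage: rings 48 h, trophozoites 24 h, schizonts 8 h. After a media wash, cultures grew 48 h in drug-free complete RPMI, in triplicate. Giemsa smears were read by counting 3000 cells per stage; pycnotic parasites were scored nonviable. Inhibition is percent of drug-free control.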

Plasmodium falciparum [2] = test: Antimalarial activity against ring stage chloroquine-sensitive Plasmodium falciparum 3D7 infected in human O positive erythrocytes after 48 hrs by SYBR green 1 fluorescence assay; format: functional, organism-based; conditions: 3D7, 48 h
Procedure, shortened: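 P. falciparum 3D7 in O+ human erythrocytes in complete RPMI with Albumax at 37 °C under 5% O2/5% CO2. Culture was sorbitol-synchronized to rings and plated at 2% hematocrit, 1% parasitemia. Drug range was 0–100 μM with 0.4% final DMSO, in triplicate. After 48 h, SYBR Green I fluorescence was read (ex 497/em 520 nm). IC50 was taken by visual matching of 50% growth inhibition.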

Plasmodium falciparum [3] = test: Antimalarial activity against ring stage chloroquine-resistant Plasmodium falciparum Dd2 infected in human O positive erythrocytes after 48 hrs by SYBR green 1 fluorescence assay; format: functional, organism-based; conditions: Dd2, 48 h
Procedure, shortened: (§2)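 Ring-stage cultures were sorbitol-synchronized in O+ human erythrocytes in RPMI 1640 with 0.5% Albumax, hypoxanthine and gentamicin, then plated at 2% hematocrit and 1% parasitemia. Drugs were tested at 0–100 μM (final DMSO 0.4%) in triplicate for 48 h at 37 °C under 5% O2/5% CO2/90% N2. Read-out was SYBR Green I (ex 497/em 520 nm). IC50 was read visually as 50% growth inhibition, with chloroquine as control.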

Plasmodium falciparum [4] = test: Antimalarial activity against ring stage chloroquine-resistant Plasmodium falciparum INDO infected in human O positive erythrocytes after 48 hrs by SYBR green 1 fluorescence assay; format: functional, organism-based; procedure, shortened: as §2
[5] = Resistance index, ratio of IC50 for ring stage chloroquine-resistant Plasmodium falciparum INDO to IC50 for ring stage chloroquine-sensitive Plasmodium falciparum 3D7; format: functional
[6] = Resistance index, ratio of IC50 for ring stage chloroquine-resistant Plasmodium falciparum Dd2 to IC50 for ring stage chloroquine-sensitive Plasmodium falciparum 3D7; format: functional
[7] = Therapeutic index, ratio of IC50 for human HeLa cells to IC50 for ring stage chloroquine-sensitive Plasmodium falciparum 3D7; format: cell-based; conditions: read-out: Ratio IC50
Procedure, shortened: (§3)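 HeLa or L929 fibroblasts were seeded at 10^4 cells per well in RPMI with 10% FBS, left overnight, then exposed 24 h at 37 °C, 5% CO2. MTT was added for 3 h; formazan was dissolved in DMSO and read at 570 nm. IC50 came from dose–response curves. Index = IC50(mammalian)/IC50(Pf 3D7, SYBR Green assay).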

[8] = Therapeutic index, ratio of IC50 for […] cells to IC50 for ring stage chloroquine-sensitive Plasmodium falciparum 3D7; format: cell-based; conditions: mouse, read-out: Ratio IC50; procedure, shortened: as §3
[9] = Inhibition of Plasmodium falciparum falcipain-2 using benzyloxycarbonyl-Phe-Arg-7-amino-4-methyl coumarin hydrochloride as substrate preincubated for 10 mins prior substrate addition by fluorimetric assay
Procedure, shortened: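 Recombinant falcipain-2 (2 μg) was preincubated 10 min at room temperature with or without compound, in triplicate. Buffer was 100 mM sodium acetate pH 5.5 with 10 mM DTT and 1% final DMSO. Z-Phe-Arg-AMC was then added at 10 μM final. AMC release was read at ex 355/em 460 nm. IC50 was taken by visual matching of 50% inhibition.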

Plasmodium falciparum [10] = test: Antimalarial activity against chloroquine-sensitive Plasmodium falciparum 3D7 assessed as inhibition of schizonts growth at 10 uM treated for 8 hrs followed by washout measured after 48 hrs by Giemsa staining; format: functional, organism-based
Procedure, shortened: (§4)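 Highly synchronized 3D7 schizonts were exposed to drug for 8 h under normal culture conditions, alongside untreated controls. After a media wash, cultures were incubated for 48 h with or without drug. Giemsa-stained thin smears were examined microscopically for parasitemia and stage, and compared with control.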

Plasmodium falciparum [11] = test: Antimalarial activity against chloroquine-sensitive Plasmodium falciparum 3D7 assessed as merozoites egress at 10 uM treated for 8 hrs followed by washout measured after 48 hrs by Giemsa staining; format: functional, organism-based; procedure, shortened: as §4
Plasmodium falciparum [12] = test: Inhibition of RBC invasion of chloroquine-sensitive Plasmodium falciparum 3D7 schizonts at 10 uM treated for 8 hrs followed by washout measured after 48 hrs by Giemsa staining; format: functional, organism-based; procedure, shortened: as §4
Plasmodium falciparum [13] = test: Growth inhibition of ring stage chloroquine-sensitive Plasmodium falciparum 3D7 at 10 uM treated for 24 hrs followed by washout measured after 72 hrs by Giemsa staining; format: functional, organism-based
Procedure, shortened: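 Synchronized 3D7 ring cultures were exposed for 18, 24 or 48 h, then washed free of drug. Cultures were kept under normal conditions to 96 h total. Giemsa-stained thin smears were read by counting 3000 cells; inhibition is relative to the matching drug-free control.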

Plasmodium falciparum [14] = test: Growth inhibition of chloroquine-sensitive Plasmodium falciparum 3D7 trophozoites at 10 uM treated for 24 hrs followed by washout measured after 48 hrs by Giemsa staining; format: functional, organism-based; procedure, shortened: as §1
Plasmodium falciparum [15] = test: Induction of apoptosis in chloroquine-sensitive Plasmodium falciparum 3D7 trophozoites assessed as nuclear condensation at 10 uM at 18 hrs by Giemsa staining; format: functional, organism-based
Plasmodium falciparum [16] = test: Reduction in parasitemia of chloroquine-sensitive Plasmodium falciparum 3D7 trophozoites at 10 uM after 48 hrs by Giemsa staining; format: functional, organism-based
Plasmodium falciparum [17] = test: Reduction in parasitemia of ring stage chloroquine-sensitive Plasmodium falciparum 3D7 at 10 uM after 48 hrs by Giemsa staining; format: functional, organism-based
Plasmodium falciparum [18] = test: Induction of apoptosis in ring stage chloroquine-sensitive Plasmodium falciparum 3D7 assessed as chromatin fragmentation at 10 uM at 18 hrs by Hoechst 33342 staining; format: functional, organism-based
Plasmodium falciparum [19] = test: Induction of apoptosis in chloroquine-sensitive Plasmodium falciparum 3D7 trophozoites assessed as chromatin fragmentation at 10 uM at 18 hrs by Hoechst 33342 staining; format: functional, organism-based
Procedure, shortened: (§5)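 3D7 trophozoite cultures were treated 18 or 24 h, and ring cultures 24, 42 or 48 h. Parasites were stained with Hoechst 33342 for 10 min at room temperature, washed with PBS, and smeared. Condensed or fragmented chromatin (blue, 460 nm) was viewed by fluorescence microscopy.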

Plasmodium falciparum [20] = test: Induction of apoptosis in ring stage chloroquine-sensitive Plasmodium falciparum 3D7 assessed as chromatin condensation at 10 uM at 18 hrs by Hoechst 33342 staining; format: functional, organism-based
Plasmodium falciparum [21] = test: Induction of apoptosis in chloroquine-sensitive Plasmodium falciparum 3D7 trophozoites assessed as chromatin condensation at 10 uM at 18 hrs by Hoechst 33342 staining; format: functional, organism-based; procedure, shortened: as §5
Plasmodium falciparum [22] = test: Induction of internucleosomal fragmentation in chloroquine-sensitive Plasmodium falciparum 3D7 trophozoites at 10 uM at 24 hrs by Hoechst 33342 staining; format: functional, organism-based; procedure, shortened: as §5
Plasmodium falciparum [23] = test: Induction of internucleosomal fragmentation in ring stage chloroquine-sensitive Plasmodium falciparum 3D7 at 10 uM at 24 hrs by Hoechst 33342 staining; format: functional, organism-based; procedure, shortened: as §5
Plasmodium falciparum [24] = test: Induction of apoptosis in ring stage chloroquine-sensitive Plasmodium falciparum 3D7 assessed as disruption of mitochondrial membrane potential at 10 uM by JC-1 staining; format: functional, organism-based
Procedure, shortened: (§6)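 3D7 ring cultures were treated 24, 42 or 48 h, and trophozoite cultures 18 or 24 h. Parasites were stained with JC-1 for 20 min at 37 °C and viewed as wet mounts by fluorescence microscopy. Red-orange aggregate signal (590 nm) indicates intact ΔΨm; green monomer signal (525 nm) indicates dissipation.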

Plasmodium falciparum [25] = test: Induction of apoptosis in chloroquine-sensitive Plasmodium falciparum 3D7 trophozoites assessed as disruption of mitochondrial membrane potential at 10 uM by JC-1 staining; format: functional, organism-based; procedure, shortened: as §6
Plasmodium falciparum [26] = test: Growth inhibition of ring stage chloroquine-sensitive Plasmodium falciparum 3D7 at 10 uM treated for 48 hrs following washout incubated for 48 hrs in drug free medium by SYBR green 1-based fluorescence assay; format: functional, organism-based
Procedure, shortened: (§7)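 Stage-specific exposure of synchronized 3D7: rings 48 h, trophozoites 24 h, schizonts 8 h. Drug was removed by media wash and cultures grew 48 h drug-free, in a separate triplicate set. Growth was read by SYBR Green I fluorescence and expressed as percent inhibition relative to drug-free control.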

Plasmodium falciparum [27] = test: Growth inhibition of chloroquine-sensitive Plasmodium falciparum 3D7 trophozoites at 10 uM treated for 24 hrs following washout incubated for 48 hrs in drug free medium by SYBR green 1-based fluorescence assay; format: functional, organism-based; procedure, shortened: as §7
Plasmodium falciparum [28] = test: Growth inhibition of chloroquine-sensitive Plasmodium falciparum 3D7 schizonts at 10 uM treated for 8 hrs following washout incubated for 48 hrs in drug free medium by Giemsa staining; format: functional, organism-based; procedure, shortened: as §1
Plasmodium falciparum [29] = test: Growth inhibition of chloroquine-sensitive Plasmodium falciparum 3D7 schizonts at 10 uM treated for 8 hrs following washout incubated for 48 hrs in drug free medium by SYBR green 1-based fluorescence assay; format: functional, organism-based; procedure, shortened: as §7
Plasmodium falciparum [30] = test: Induction of apoptosis in ring stage chloroquine-sensitive Plasmodium falciparum 3D7 assessed as nuclear condensation at 10 uM at 24 hrs by Giemsa staining

With `COc1cc(OC)c(OC)cc1/C=C/C(=O)c1ccc(/C=C/c2cc(OC)c(OC(C)=O)c(OC)c2)cc1` the “growth inhibition (GI)” value (Plasmodium falciparum [1]) was “Active”, the IC50 (Plasmodium falciparum [2]) was 2.2 µM and the IC50 (Plasmodium falciparum [3]) was 2.2 µM. The IC50 (Plasmodium falciparum [4]) was 1.98 µM, the “Ratio IC50” value [5] was 0.9 and the “Ratio IC50” value [6] was 1. The selectivity ratio [7] was over 45.5, the selectivity ratio [8] was over 45.5 and the IC50 [9] was 25 µM. For the same molecule, the “growth inhibition (GI)” value (Plasmodium falciparum [10]) was “inactive”, the inhibition (Plasmodium falciparum [11]) was “inactive” and the inhibition (Plasmodium falciparum [12]) was “inactive”. The “growth inhibition (GI)” value (Plasmodium falciparum [13]) was “Active”, the “growth inhibition (GI)” value (Plasmodium falciparum [14]) was “Active” and the Activity (Plasmodium falciparum [15]) was “Active”. For the same molecule, the Activity (Plasmodium falciparum [16]) was “Active”, the Activity (Plasmodium falciparum [17]) was “Active” and the Activity (Plasmodium falciparum [18]) was “Active”. For the same molecule, the Activity (Plasmodium falciparum [19]) was “Active”, the Activity (Plasmodium falciparum [20]) was “Active” and the Activity (Plasmodium falciparum [21]) was “Active”. The Activity (Plasmodium falciparum [22]) was “Active”, the Activity (Plasmodium falciparum [23]) was “inactive” and the Activity (Plasmodium falciparum [24]) was “Active”. For the same molecule, the Activity (Plasmodium falciparum [25]) was “Active”, the “growth inhibition (GI)” value (Plasmodium falciparum [26]) was “Active” and the “growth inhibition (GI)” value (Plasmodium falciparum [27]) was “Active”. For the same molecule, the “growth inhibition (GI)” value (Plasmodium falciparum [28]) was “inactive”, the “growth inhibition (GI)” value (Plasmodium falciparum [29]) was “inactive” and the Activity (Plasmodium falciparum [30]) was “Active”.
